In the library only some 3.5% were active in any assay of this set; here they are far more common.
MrgX1 antag: antagonists of human MrgX1 receptor, primary screen, HEK293 cells, Fluo-4 calcium flux | B-score at 10 µM | 310,000 tested, 1.3% active | AID 588676, 2011 | BAM8-22 antagonism; stronger effect = lower value | Mas-related G-protein coupled receptor member X1 (Homo sapiens), Q96LB2;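 active = calcium-response B-score plate-corrected more than 3 library SD below zero, starting fluorescence within 5 deviations, no agonist response on first addition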;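 also: peak minus trough fluorescence over baseline after final BAM8-22 challenge near maximal dose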
Target sequence (Q96LB2 whole entry, looked up): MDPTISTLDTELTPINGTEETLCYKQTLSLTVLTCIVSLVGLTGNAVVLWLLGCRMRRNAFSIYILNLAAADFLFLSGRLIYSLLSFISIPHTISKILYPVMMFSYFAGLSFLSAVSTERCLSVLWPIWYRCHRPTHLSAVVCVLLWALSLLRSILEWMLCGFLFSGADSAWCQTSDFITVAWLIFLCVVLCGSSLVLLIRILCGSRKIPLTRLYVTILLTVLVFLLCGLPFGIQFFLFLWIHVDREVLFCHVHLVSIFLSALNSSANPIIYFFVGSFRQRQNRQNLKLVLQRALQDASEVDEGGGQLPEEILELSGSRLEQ
RGS4 block: RGS4 inhibitors, primary screen, cell-based, HEK293 M3R inducible RGS4, calcium flux; Regulator of G-protein signaling 4 (Homo sapiens), P49798; Fluo-4 calcium flux; stronger effect = higher value; triggered by carbachol at its EC20; B-score at 10 µM; 310,000 tested, 0.45% active;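 active = B-score, a plate-corrected calcium signal, over three deviations above library mean, with baseline fluorescence within five deviations of library mean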;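 also: RGS4 expression induced by doxycycline in cells with stable M3 receptor; B-score is computed from the integrated fluorescence ratio over baseline after carbachol; higher B-score means a larger calcium signal and so more RGS4 inhibition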
Target sequence (P49798 whole entry, looked up): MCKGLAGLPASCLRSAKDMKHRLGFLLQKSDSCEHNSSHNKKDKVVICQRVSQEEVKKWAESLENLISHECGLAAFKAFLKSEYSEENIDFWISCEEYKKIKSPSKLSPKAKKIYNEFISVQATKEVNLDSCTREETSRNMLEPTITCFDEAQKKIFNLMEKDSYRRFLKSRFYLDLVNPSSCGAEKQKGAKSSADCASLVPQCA
MrgX1 ag: agonists of human MrgX1 receptor, primary screen, HEK293 cells, Fluo-4 calcium flux | Fluo-4 calcium fluorescence, agonist mode; stronger effect = higher value | B-score at 10 µM | 310,000 tested, 0.44% active;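 active = calcium response B-score plate-corrected fluorescence ratio at least 3 library SD, with starting fluorescence B-score inside 5 SD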
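Material: MrgX1-expressing HEK293 cells / Dosing: compound as first of three additions / Incubation: overnight seeding, then 1 h dark dye loading / Signal: Fluo-4 NW calcium fluorescence / Evaluation: B-scored fluorescence response ratio / Benchmarks: positive and negative control wells on each plate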
MrgX1 allo act: positive allosteric modulators of MrgX1, primary screen, HEK293 cells, Fluo-4 calcium flux. Mas-related G-protein coupled receptor member X1 (Homo sapiens), Q96LB2. FDSS; stronger effect = higher value. B-score at 10 µM. 310,000 tested, 0.63% active;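 active = plate-corrected calcium response at least 3 library SD above typical, normal starting fluorescence, not activating the receptor alone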;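 also: compound read alongside a low EC10 to EC30 dose of BAM8-22 agonist; peak minus trough fluorescence over baseline measured at the second addition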
RGS4 act: RGS4 potentiators or activators, primary screen, cell-based, HEK293 M3R inducible RGS4, calcium flux | carbachol calcium flux Fluo4; stronger effect = lower value | B-score at 10 µM | AID 463111, 2010 | 310,000 tested, 0.92% active;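 active = B-score of the integrated calcium signal more than 4 SD below the library mean, with starting fluorescence not abnormally high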;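 also: negative B-score means reduced calcium response which marks RGS4 activation or potentiation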
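Test system: HEK293 cells with stable M3R and inducible RGS4; also added: carbachol at ECmax as muscarinic agonist stimulus; schedule: dye loading 30 min 37 °C, buffer rest 30 min RT; technique: kinetic calcium fluorescence imaging with Fluo4-AM dye, 2 µM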
MrgX1 ant reconf: MrgX1 receptor antagonists, duplicate retest, confirmation, HEK293 cells, Fluo-4 calcium flux; shares compounds with MrgX1 antag; BAM8-22 calcium flux; stronger effect = lower value; remaining BAM8-22 calcium response % of control (stronger effect = lower value), % at 10 µM; 2,300 tested, 19% active;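 active = remaining agonist calcium response no higher than 100% minus 3 SD of agonist-only control wells, with starting fluorescence near control levels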;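 also: agonist BAM8-22 given at a near maximal EC90 to ECmax level; peak minus minimum fluorescence divided by baseline after agonist addition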
HEK293 Ca flux: nonspecific calcium signal in parental HEK293, confirmation, counter-screen for MrgX1 antagonist project, parental HEK293 cells, Fluo-4 calcium flux. 4,000 tested, 2% active. Fluo-4 calcium fluorescence, FDSS. shares compounds with MrgX1 antag. fluorescence ratio F(max-min)/F0 at 10 µM. AID 624111, 2012;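 active = duplicate-averaged calcium fluorescence ratio at least three times the standard deviation of buffer wells, a nonspecific response in parental cells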
HEK293 Ca counter: calcium response in parental HEK293 cells, primary screen, counter-screen for MrgX1 allosteric activator project, cell-based, Fluo-4 calcium flux, duplicate; 4,000 tested, 0.4% active; AID 624114, 2012; Fluo-4 fluorescence ratio; stronger effect = higher value; shares compounds with MrgX1 antag; fluorescence ratio F(max-min)/F0 at 10 µM;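 active = calcium fluorescence ratio, averaged over duplicates, at least 3 SD of the buffer-well ratio, meaning a nonspecific response in receptor-free cells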;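 also: untransfected parental HEK293 lacking MrgX1 used as counterscreen for MrgX1 allosteric activators; fluorescence change taken during the second addition on a kinetic imager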
HEK293 Ca cntr2: calcium response in parental HEK293 cells, primary screen, counter-screen for MrgX1 agonist project, cell-based, Fluo-4 calcium flux, duplicate, agonist mode; shares compounds with MrgX1 antag; Fluo-4 calcium fluorescence (FDSS); stronger effect = higher value; fluorescence ratio F(max-min)/F0 at 10 µM; 4,000 tested, 8.7% active;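 active = calcium fluorescence ratio at least three times the spread of buffer wells, meaning a non-specific response in parental cells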
Large screens that a line does not name were inactive (follow-up assays come after a bar, where shown).

COc1ccc(C(=O)NC(=S)N2CC(C)OC(C)C2)cc1OC (stereo unspecified)	none
COc1ccccc1-c1nnc(SCc2nc3ccccc3s2)n1C	MrgX1 antag -5.8 | MrgX1 ant reconf inactive | HEK293 Ca flux inactive | HEK293 Ca counter inactive | HEK293 Ca cntr2 inactive
c1ccc(CSc2nnc(Cc3ccccn3)o2)cc1	MrgX1 antag -7.8 | MrgX1 ant reconf inactive | HEK293 Ca flux inactive | HEK293 Ca counter inactive | HEK293 Ca cntr2 inactive
O=C(N/N=C\c1c(O)ccc2ccccc12)c1ccc(Cn2cccn2)o1	none
CCOC(=O)c1sc(Nc2ccccc2)nc1C	none
COc1cc(/C=C2\COC/C(=C\c3ccc(O)c(OC)c3)C2=O)ccc1O	none
O=C(O)c1ccc(-c2nc(-c3ccc(Cl)cc3Cl)cs2)cc1	none
Cc1cc(NCCO)c2ccccc2n1	MrgX1 antag -4.6 | MrgX1 ant reconf inactive | HEK293 Ca flux inactive | HEK293 Ca counter inactive | HEK293 Ca cntr2 inactive
O=C(Nc1ccccc1F)C(=O)c1cn(CC(=O)N2CCCCC2)c2ccccc12	MrgX1 antag -5 | MrgX1 ant reconf inactive | HEK293 Ca flux inactive | HEK293 Ca counter inactive | HEK293 Ca cntr2 inactive
C=CCn1c(SCC(=O)N2CCc3ccccc3C2)nc2sc(CC)cc2c1=O	none
Nc1c(C(=O)Nc2ccccc2F)sc2nc(-c3ccco3)ccc12	MrgX1 antag -5.26 | MrgX1 ant reconf 77.8% | HEK293 Ca flux inactive | HEK293 Ca counter inactive | HEK293 Ca cntr2 inactive
c1ccc(CSc2nnc(Cc3ccccc3)o2)cc1	none
CC(=O)c1ccc(NC(=O)Nc2ccncc2)cc1	MrgX1 antag -6.75 | MrgX1 ant reconf 81.7% | HEK293 Ca flux inactive | HEK293 Ca counter inactive | HEK293 Ca cntr2 inactive
CCOc1cc(S(=O)(=O)NCc2cccnc2)c(C)cc1C	MrgX1 antag -4.9 | MrgX1 ant reconf inactive | HEK293 Ca flux inactive | HEK293 Ca counter inactive | HEK293 Ca cntr2 inactive
Cc1ccc(CN2CCN(Cc3ccc(C)s3)CC2CCO)cc1 (stereo unspecified)	MrgX1 antag -5.1 | MrgX1 ant reconf inactive | HEK293 Ca flux inactive | HEK293 Ca counter inactive | HEK293 Ca cntr2 inactive
COc1ccccc1C1C(C#N)=C(N)N(c2cccnc2)C2=C1C(=O)CC(C)(C)C2 (stereo unspecified)	MrgX1 antag -8.78 | MrgX1 ant reconf inactive | HEK293 Ca flux inactive | HEK293 Ca counter inactive | HEK293 Ca cntr2 inactive
CCOC(=O)CC1C(=O)NCCN1S(=O)(=O)c1ccc(NC(C)=O)cc1 (stereo unspecified)	MrgX1 antag -6.5 | MrgX1 ant reconf inactive | HEK293 Ca flux inactive | HEK293 Ca counter inactive | HEK293 Ca cntr2 inactive
COc1ccc(C(=O)COC(=O)CCN2C(=O)C3C4CC(C(Br)C4Br)C3C2=O)cc1 (stereo unspecified)	MrgX1 antag -5.4 | MrgX1 ant reconf inactive | HEK293 Ca flux inactive | HEK293 Ca counter inactive | HEK293 Ca cntr2 inactive
Cc1ccc(S(=O)(=O)C2(C(=O)NC3CCCC3)CC2)cc1	none
CCC(=O)N1COC[C@@H]1Cc1ccccc1	none
CC(=O)Nc1ccc(NC(=O)CC(C)n2ccnc2)cc1 (stereo unspecified)	MrgX1 antag -7 | MrgX1 ant reconf inactive | HEK293 Ca flux inactive | HEK293 Ca counter inactive | HEK293 Ca cntr2 inactive
O=c1c2ccccc2[nH]c(=S)n1CCCN1CCC(Cc2ccccc2)CC1	none
NS(=O)(=O)c1ccc(CNC(=O)CNC(=O)c2ccc(Br)o2)cc1	none
COC(=O)c1c(NC(=O)c2ccco2)sc(C)c1C	MrgX1 antag -7.65 | MrgX1 ant reconf 80.5% | HEK293 Ca flux inactive | HEK293 Ca counter inactive | HEK293 Ca cntr2 inactive
COc1ccc(CC(=O)NCc2cccs2)cc1	MrgX1 antag -6.6 | MrgX1 ant reconf inactive | HEK293 Ca flux inactive | HEK293 Ca counter inactive | HEK293 Ca cntr2 inactive
Cc1cc(C(=O)NC2CC(C)(C)Cc3c2cnn3-c2cccc(F)c2)nn1C (stereo unspecified)	none
O=C(Cc1ccccc1F)NNC(=O)c1ccncc1	none
Oc1c(Br)cc(Br)cc1C=NCc1ccc(F)cc1	MrgX1 antag -5.2 | MrgX1 ant reconf inactive | HEK293 Ca flux inactive | HEK293 Ca counter inactive | HEK293 Ca cntr2 inactive
COC(=O)c1c[nH]c(=O)c2ccccc12	MrgX1 antag -5.7 | MrgX1 ant reconf inactive | HEK293 Ca flux inactive | HEK293 Ca counter inactive | HEK293 Ca cntr2 inactive
COc1ccc(N2CCN(C(=O)c3cccc(NC(=O)c4ccco4)c3)CC2)cc1	none
COc1cc(NC(=O)c2cccs2)c(C(=O)OCC(=O)NC(=O)NC(C)(C)C)cc1OC	MrgX1 antag -4.6 | MrgX1 ant reconf 81% | HEK293 Ca flux inactive | HEK293 Ca counter inactive | HEK293 Ca cntr2 inactive
CCOc1ccc(NC(=S)N(CC)Cc2ccccc2)cc1	none
CCCCN(C(=O)Cc1coc2cc(C)c(C)cc12)c1c(N)n(Cc2ccccc2)c(=O)[nH]c1=O	none
CCOc1ncccc1C(=O)OCC(=O)NCc1ccc2c(c1)OCO2	MrgX1 antag -4.9 | MrgX1 ant reconf inactive | HEK293 Ca flux inactive | HEK293 Ca counter inactive | HEK293 Ca cntr2 inactive
CCOC(=O)c1cnc(-n2nc(C)cc2C)nc1NC1CCCC1	MrgX1 antag -4.7 | MrgX1 ant reconf inactive | HEK293 Ca flux inactive | HEK293 Ca counter inactive | HEK293 Ca cntr2 inactive
O=C(N/N=C/c1ccccc1)C1CCCN1C(=O)c1cc([N+](=O)[O-])cc([N+](=O)[O-])c1 (stereo unspecified)	none

Bioassay records deposited in PubChem by Johns Hopkins Ion Channel Center.
